The structures appear in SMILES notation. pIC50: −log10 of the molar value. Activity calls are given as the source filed them. The calls are words filed in the database; no cut-off is given here.

One test addresses T1, Phospholipase A2 (Apis mellifera, UniProt B7UUK1).
T1 sequence (B7UUK1 whole entry): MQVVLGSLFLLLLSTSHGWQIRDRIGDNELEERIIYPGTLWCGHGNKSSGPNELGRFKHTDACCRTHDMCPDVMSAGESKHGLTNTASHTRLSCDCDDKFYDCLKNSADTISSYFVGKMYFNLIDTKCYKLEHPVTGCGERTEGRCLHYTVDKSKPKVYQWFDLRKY
Description: (§1) Inhibition of bee venom PLA2.

For test [1], the target named is T2, Phospholipase A2 (Apis mellifera) (UniProt B7UUK1).
T2 sequence (whole entry): T1 sequence (B7UUK1 whole entry)
The test is described as §1.

Test [2] addresses T2, Phospholipase A2 (Apis mellifera). The test can be described thus: Inhibition of bee venom PLA2 assessed as inactivation of enzyme at 2 ug/ml. Also on record: scale not given: the % may be the effect or the level left.
Test [3] addresses T3, Phospholipase A2, membrane associated (Homo sapiens) (UniProt P14555).
T3 sequence (whole entry): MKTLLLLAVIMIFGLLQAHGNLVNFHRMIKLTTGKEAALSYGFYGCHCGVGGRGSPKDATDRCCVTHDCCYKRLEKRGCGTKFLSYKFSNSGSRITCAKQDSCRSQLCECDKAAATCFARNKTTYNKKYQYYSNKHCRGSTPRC
The test can be described thus: Inhibition of human synovial fluid-PLA2. The note with it: concentration not given here.

Test [4] has as its target T2, Phospholipase A2 (Apis mellifera). Description: Inhibition of bee venom PLA2 assessed as inactivation of enzyme at 1.6 ug/ml. Further details: scale not given: the % may be the effect or the level left. An outline of the steps:
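³H-dipalmitoyl phosphatidylcholine (1.36 mM, Triton X-100 mixed micelles) in 10 mM HEPES, 1 mM CaCl2, pH 7.4. Bee venom PLA2 (100 units/ml) preincubated 1 h at 41° with compound from 10 mg/ml stock, then added to substrate for 15 sec at 41°. Acid-quenched, released palmitic acid extracted and scintillation counted, corrected for background and extraction efficiency. % inactivation vs vehicle, triplicate mean.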

The target is the same in test [5]. The test can be described thus: Inhibition of bee venom PLA2 at 4 uM.

For the compound `CC1=C(CC/C(C)=C/CC/C(C=O)=C\C=C\C2=CC(=O)O[C@H]2O)C(C)(C)CCC1`, the pIC50 (commonly −log10 of the IC50, conventionally taken in molar units) on Phospholipase A2 is 6.55.
For `C=C1CCC[C@H]2[C@](C)(CC3=C(O)C(=O)C=C(OC)C3=O)[C@@H](C)CC[C@]12C`, the outcome in test [1] was inactive.
As to `CCCC(=O)O[C@H]1[C@@H](OC(C)=O)[C@@]23C(CC[C@H]4C(=O)O[C@@H](O[C@H]2O)[C@H]43)[C@@]2(C)CCCC(C)(C)[C@H]12` (stereo partly specified), the Activity in test [2] was 50%.
For `CC1=C[C@H]2Cc3ccoc3C(C)(C)[C@H]2CC1`, in test [2], the outcome was inactive.
For `CC1=CC(CC2=CC(=O)OC2O)C(C(C)C)CC1` (stereo unspecified), the Activity in test [2] was 60%.
For `C=C([C@@H]1[C@@H](OC(C)=O)O[C@@H]2OC(=O)C[C@@H]21)[C@H]1CC[C@H]2C(C)(C)CCC[C@]12C`, the Activity in test [2] turned out to be 66%.
As for `CC(=O)O[C@H]1C[C@@H]2[C@@]3(C)CCCC(C)(C)[C@@H]3CC[C@@]2(C)[C@@H]2CC=C(C=O)[C@H](C=O)[C@@]12C` [SCALARADIAL], on Phospholipase A2, the pIC50 is 7.15.
Regarding `CC1=C(CC/C(C)=C/CC/C(C)=C/CCC2=CC(=O)OC2O)C(C)(C)CCC1` (stereo unspecified) [LUFFARIELLOLIDE], the pIC50 on Phospholipase A2 was 6.64. Besides, the inhibition (usually the relative decrease from the control value, in per cent) in test [3] was found to be 98%.
Compound `CC1(C)CCC[C@]2(C)[C@H]3C[C@@H](O)[C@]4(C)[C@@H](C=O)C(C=O)=CC[C@H]4[C@]3(C)CC[C@@H]12` showed a pIC50 against Phospholipase A2 of 6.70.
Turning to `Oc1cc(Cc2c(O)cc(O)c(Br)c2O)c(Br)c(Br)c1O`, in test [4], the Activity worked out at 96%.
With `CC1=CC2C[C@]34OC(=O)C[C@]3(O4)C(C)(C)C2CC1` (stereo partly specified), in test [2], the result was inactive.
Regarding `C=C1CCCC(C)(C)[C@@H]2CC[C@@](C)([C@H]3[C@H]4CC(=O)O[C@H]4O[C@H]3O)[C@H]12`, the Activity in test [2] amounted to 48%.
With `CC(=O)O[C@@H]1O[C@H]2OC(=O)[C@H](C)C3=C([C@@]4(C)CCCC(C)(C)C4)C[C@@H](OC(C)=O)[C@@H]1[C@H]32`, the Activity in test [2] is 60%.
Regarding `CCCC(=O)O[C@@H]1C[C@H]2C(C)(C)CCC[C@]2(C)C2CC[C@H]3C(=O)O[C@H]4O[C@@H](O)[C@]21[C@H]43` (stereo partly specified), in test [2], the Activity was determined as 65%.
`CC1=CC2C[C@]3(O)OC(=O)C=C3C(C)(C)C2CC1` (stereo partly specified): the Activity in test [2] came out at 60%.
On the same count and under the same terms, to `CC1=C[C@H]2Cc3occc3C(C)(C)[C@H]2CC1` belongs “inactive”.
As for `Oc1cc(Cc2c(O)c(Br)c(O)c(Cc3cc(O)c(O)c(Br)c3Br)c2O)c(Br)c(Br)c1O`, the Activity in test [4] was 96%.
Consider `CCCC(=O)O[C@H]1[C@@H](O)[C@@]23C(CC[C@H]4C(=O)O[C@@H](O[C@H]2O)[C@H]43)[C@@]2(C)CCCC(C)(C)[C@@H]12` (stereo partly specified), for which, in test [2], the Activity is 44%.
`CC1(C)CCC[C@]2(C)[C@H]3C[C@@H](O)[C@]4(C)[C@H](C=O)C(C=O)=CC[C@H]4[C@]3(C)CC[C@@H]12` registered an inhibition in test [5] below 70%.
Turning to `CC1=C(CC/C(C)=C/CCC2=CC[C@H](C3=CC(=O)O[C@H]3O)O[C@H]2O)C(C)(C)CCC1` [MANOALIDE], the pIC50 against Phospholipase A2 is 7.40.

The values are drawn from ChEMBL document CHEMBL1150062, “Phospholipase A2 inhibitors from marine organisms” (J Nat Prod, 1992).
